These results are taken from ChEMBL document CHEMBL1212778, “Small-molecule inhibitors target Escherichia coli amyloid biogenesis and biofilm formation” (2009).

In assay [1] the test system is Escherichia coli. The experiment in a line: Inhibition of CsgF biogenesis in Escherichia coli K-12 at 2.5 mM after […] by polyacrylamide gel-shift assay. The assay is classed as functional, organism-based. An outline of the steps: (§1)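 MC4100 was grown 48 h at 26 °C on YESCA agar containing compound at 0.1, 1.0 or 2.5 mM final, with a DMSO carrier control (3.6% v/v). Cells were resuspended in PBS to OD600 0.5 and curli were dissociated with HFIP or formic acid. CsgA, CsgB, CsgF and CsgG were detected by SDS-PAGE immunoblot with curli-specific antibodies. MC4100Δcsg served as negative control.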

For assay [2], the system named is Escherichia coli. The experiment in a line: Inhibition of curli protein biogenesis in Escherichia coli K-12 at 1 mM after […] by polyacrylamide gel-shift assay. The assay is classed as functional, organism-based. The procedure, abridged: as §1
The test system of assay [3] is Escherichia coli. The experiment in a line: Inhibition of curli protein biogenesis in uropathogenic Escherichia coli UTI89 at 60 to 250 uM after 48 hrs in YESCA broth medium by polyacrylamide gel-shift assay. The assay is classed as functional, organism-based. The procedure, abridged: (§2)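 UTI89 was inoculated from an overnight LB culture into YESCA broth containing compound and shaken at 100 rpm, 28 °C, for 48 h. Cells were pelleted, resuspended in PBS and normalized to OD600 0.5. Curli were dissolved with formic acid and analysed by curli-antibody immunoblot. Samples prepared the same way were also imaged by high-resolution EM.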

The subject of assay [4] is Escherichia coli. The experiment in a line: Inhibition of CsgG biogenesis in Escherichia coli K-12 at 2.5 mM after […] by polyacrylamide gel-shift assay. The format is functional, organism-based. An outline of the steps: as §1
In assay [5] the test system is Escherichia coli. The experiment in a line: Inhibition of curli protein biogenesis in uropathogenic Escherichia coli UTI89 at 60 to 250 uM after 48 hrs by electron microscopy. The format is functional, organism-based. An outline of the steps:
as §2

Assay [6] deals with Escherichia coli. The experiment in a line: Antibacterial activity against Escherichia coli UTI89 at 400 uM after 24 hrs by spectrophotometry. The assay is classed as functional, organism-based.
Assay [7] has as its target Major curlin subunit (Escherichia coli (strain K12)) (UniProt P28307). The assay is described as follows: Inhibition of CsgA polymerization in Escherichia coli K-12 at 125 uM after 24 hrs by thioflavin-T amyloid polymerization assay. An outline of the steps: (§3)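 Freshly purified, soluble, unstructured C-terminal His6-CsgA (25 μM) was incubated with 25 μM ThT with or without compound. Fluorescence (excitation 438 nm, emission 495 nm) was followed over time at 60-min intervals. Soluble CsgA was confirmed by SDS-PAGE and anti-CsgA western blot, since polymerized CsgA is SDS-insoluble.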

The target is the same in assay [8]. The assay is described as follows: Inhibition of CsgA polymerization in Escherichia coli K-12 at 10 uM after 24 hrs by thioflavin-T amyloid polymerization assay. The procedure, abridged: as §3
For assay [9] the target is unchanged. The assay is described as follows: Inhibition of CsgA polymerization in Escherichia coli K-12 at 25 uM after 24 hrs by thioflavin-T amyloid polymerization assay. The procedure, abridged: as §3
Assay [10] concerns Escherichia coli. The assay is described as follows: Inhibition of type 1 pili biogenesis in uropathogenic Escherichia coli UTI89 at 5 to 15 uM after 48 hrs by SYTO83 staining-based confocal microscopy. The format is functional, organism-based.
The subject of assay [11] is Escherichia coli. The experiment in a line: Inhibition of type 1 pili biogenesis in uropathogenic Escherichia coli UTI89 at 5 to 15 uM after 48 hrs by congo red staining-based confocal microscopy. The assay is classed as functional, organism-based.
Assay [12] has as its system Escherichia coli. The experiment in a line: Inhibition of type 1 pili biogenesis in uropathogenic Escherichia coli UTI89 at 5 to 15 uM after 48 hrs by calcofluor staining-based confocal microscopy. The assay is classed as functional, organism-based.
Assay [13] relates to Escherichia coli. The experiment in a line: Inhibition of […] in uropathogenic Escherichia coli UTI89 at 5 uM after 48 hrs in YESCA broth medium by congo red staining-based […]. The assay is classed as functional, organism-based. An outline of the steps: (§4)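 Pellicle formation was scored visually in a 24-well plate assay. UTI89 was grown in Congo red-containing YESCA broth at 30 °C, with pellicles judged about 48 h after inoculation. DMSO carrier served as control.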

Assay [14] relates to Escherichia coli. The assay is described as follows: Inhibition of curli protein biogenesis in uropathogenic Escherichia coli UTI89 assessed as inhibition of biofilm formation in PVC wells at 50 uM after 48 hrs in YESCA broth medium by crystal violet staining. As to conditions: UTI89, 48 h. The assay is classed as functional. An outline of the steps: (§5)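 UTI89 was grown 48 h in YESCA broth in PVC microtiter wells with compound. Wells were rinsed, stained with crystal violet and quantified. Percent inhibition is relative to no-compound controls included on each plate. Data are four experiments, with bars as s.d.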

The subject of assay [15] is Escherichia coli. The assay is described as follows: Inhibition of curli protein biogenesis in uropathogenic Escherichia coli UTI89 assessed as inhibition of biofilm formation in PVC wells at 100 uM after 48 hrs in YESCA broth medium by crystal violet staining. Conditions: UTI89, 48 h. The format is functional. An outline of the steps:
as §5

The subject of assay [16] is Escherichia coli. The assay is described as follows: Inhibition of type 1 pili biogenesis in uropathogenic Escherichia coli UTI89 assessed as complete inhibition of biofilm formation in PVC wells at 50 uM after 48 hrs in LB broth medium by crystal violet staining. The assay is classed as functional. As to conditions: UTI89, 48 h. The procedure, abridged: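 UTI89 was grown 48 h in LB broth in PVC microtiter wells with compound; biofilm here is type 1 pili-dependent. Wells were rinsed and stained with crystal violet. Percent inhibition is relative to no-compound controls on each plate, from four experiments.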

Assay [17] has as its system Escherichia coli. The experiment in a line: Antibacterial activity against uropathogenic Escherichia coli UTI89 infected in C3H/HeN mouse assessed as reduction bacterial load in bladder at 250 uM after 6 hrs post-infection by punctate violet staining relative to control. The format is functional, Urinary bladder. An outline of the steps: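 UTI89 was grown under type 1 pili-inducing conditions with or without 250 μM compound, then resuspended in PBS to OD600 0.5. 50 μl (1–2 × 10^7 CFU) was instilled transurethrally into 7–8-week-old female C3H/HeN mice. At 6 hpi, bladders were homogenized and plated for CFU (16 h, 37 °C), or fixed and LacZ-stained to count IBCs. Two-tailed Mann-Whitney test.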

The subject of assay [18] is Escherichia coli. The assay is described as follows: Inhibition of curli protein biogenesis in uropathogenic Escherichia coli UTI89 at 60 to 250 uM after 48 hrs in YESCA broth medium by polyacrylamide gel-shift assay.
For assay [19], the system named is Escherichia coli. The assay is described as follows: Inhibition of type 1 pili biogenesis in uropathogenic Escherichia coli UTI89 at 500 uM after 48 hrs in YESCA broth medium by congo red staining-based confocal microscopy. The assay is classed as functional, organism-based. Conditions: in the assay text read “curli-dependent pellicle formation” for “type 1 pili biogenesis”. The procedure, abridged:
as §4

Assay [20] relates to Escherichia coli. The assay is described as follows: Inhibition of curli protein biogenesis in uropathogenic Escherichia coli UTI89 assessed as complete inhibition of biofilm formation in PVC wells at 50 to 400 uM after 48 hrs in YESCA broth medium by crystal violet staining. The assay is classed as functional, organism-based. An outline of the steps:
as §5

The test system of assay [21] is Escherichia coli. The assay is described as follows: Inhibition of curli protein biogenesis in Escherichia coli K-12 at 2.5 mM […] by polyacrylamide gel-shift assay. The assay is classed as functional, organism-based. An outline of the steps: as §1
Assay [22] deals with Escherichia coli. The assay is described as follows: Inhibition of curli protein biogenesis in uropathogenic Escherichia coli UTI89 assessed as complete inhibition of biofilm formation in PVC wells at 200 uM after 48 hrs in YESCA broth medium by crystal violet staining. The assay is classed as functional, organism-based. An outline of the steps:
as §5

Assay [23] deals with Escherichia coli. The experiment in a line: Inhibition of curli protein biogenesis in uropathogenic Escherichia coli UTI89 assessed as complete inhibition of biofilm formation in PVC wells at 400 uM after 48 hrs in YESCA broth medium by crystal violet staining. The format is functional, organism-based. The procedure, abridged: as §5
The test system of assay [24] is Escherichia coli. The assay is described as follows: Inhibition of type 1 pili biogenesis in uropathogenic Escherichia coli UTI89 at 25 uM after 48 hrs in YESCA broth medium by […]. The assay is classed as functional, organism-based. An outline of the steps:
as §4

Activity calls are given as the source filed them. No cut-off for these calls is given here.

Major curlin subunit (Escherichia coli (strain K12)), sequence (P28307 whole entry): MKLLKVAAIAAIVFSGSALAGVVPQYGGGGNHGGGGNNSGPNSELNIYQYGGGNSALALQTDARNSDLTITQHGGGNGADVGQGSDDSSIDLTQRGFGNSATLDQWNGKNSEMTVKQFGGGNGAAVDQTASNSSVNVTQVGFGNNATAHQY

For orientation: inhibition means the percentage by which the read-out fell short of the control. Regarding `O=C(O)[C@@H]1CSc2c(-c3cccc(C(F)(F)F)c3)c(Cc3cccc4ccccc34)cc(=O)n21`, the inhibition result in assay [1] and in assay [4] was “inactive” in each case. Also, the inhibition entry in assay [2], in [3], in assay [5], in assay [7], in assay [8] and in assay [9] was “Active” throughout. Moreover, the inhibition entry in [10], in assay [11], in [12], in assay [13] and in assay [18] was “Active” throughout. In addition, the result in assay [6] was inactive. In addition, the inhibition at 50 µM in [14] worked out at 50%; in [16], 99%. The inhibition at 100 µM in [15] is 90%. In addition, in assay [17], the “fold change (FC)” value is recorded as 10.
Turning to `O=C(O)[C@@H]1CSc2c(C3CC3)c(Cc3cccc4ccccc34)cc(=O)n21`, the inhibition entry in assay [1], in assay [4], in assay [5], in [19] and in assay [20] was “inactive” in each case. Besides, the result in assay [6] was inactive. In addition, the inhibition at 50 µM in assay [16] is 38%.
Take `O=C(O)[C@@H]1CSc2c(-c3ccc(Br)cc3)c(Cc3cccc4ccccc34)cc(=O)n21`: the inhibition result in [1], in assay [21], in [4] and in assay [13] was “inactive” throughout. Also, the inhibition entry in assay [3], in assay [5], in assay [22], in assay [23] and in assay [18] was “Active” throughout. In assay [6], the result was inactive. The inhibition at 100 µM in [15] was 50%.
Regarding `O=C(O)[C@@H]1CSc2c(-c3ccc(F)c(F)c3)c(Cc3ccc4ccccc4c3)cc(=O)n21`, the inhibition entry in assay [1] and in assay [4] was “inactive” in each case. Besides, the inhibition result in assay [21], in assay [3], in assay [5], in assay [7], in assay [9] and in [10] was “Active” in each case. Moreover, the inhibition result in assay [11], in assay [12], in assay [24], in assay [22], in assay [23] and in assay [18] was “Active” in each case. Moreover, the outcome in [6] was inactive. In addition, the inhibition at 100 µM in assay [15] turned out to be 50%. For the same compound, the inhibition at 50 µM in [16] worked out at 92%.
